One block for each compound: values may come before it. Activity calls are given as the source filed them. The rule behind the calls is not given here.
Assays:
[1] = Toxicity in CD-1 mouse assessed as effect on stool weight at 10 mg/kg, po administered via gavage for 1 hr; assay type: organism-based; conditions: in vivo
Outline: (§1)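 Female CD1 mice aged 8–10 weeks without loperamide: 10 mg/kg compound or vehicle (PBS with 5% DMSO and 20% (2-hydroxypropyl)-β-cyclodextrin) by gavage, 1 h before ip injection of loperamide vehicle (5% ethanol in PBS). Mice were caged singly in metabolic cages and stool collected 3 h for weight, pellet count and water content (dried 80 °C, 24 h).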

[2] = AUC in mouse at 10 mg/kg, po by LC-MS analysis; assay type: ADME, organism-based; conditions: in vivo
Outline: (§2)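 Single intraperitoneal or oral dose in mice at 5 mg/kg (vehicle: saline with 5% DMSO and 10% Kolliphor HS 15) or 10 mg/kg (vehicle: PBS with 5% DMSO and 20% (2-hydroxypropyl)-β-cyclodextrin). Blood taken by retroorbital puncture at set times, serum separated by centrifugation at 4000 g for 20 min at 24 °C, compound quantified by LC/MS.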

Mus musculus [3] = test: Anti-absorptive activity in loperamide-induced CD-1 mouse model of constipation assessed as improvement in stool water content at 3 mg/kg, po administered via gavage for 1 hr prior to loperamide challenge and measured after 3 hrs; assay type: functional, organism-based
Outline: (§3)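 Mice were held singly in metabolic cages with food and water. Stool was collected 3 h for weight and pellet count; water content = (wet−dry)/wet after drying 24 h at 80 °C. 5-8 mice/group, one-way ANOVA with Newman-Keuls.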

Mus musculus [4] = test: Anti-absorptive activity in loperamide-induced CD-1 mouse model of constipation assessed as improvement in stool weight at 3 mg/kg, po administered via gavage for 1 hr prior to loperamide challenge and measured after 3 hrs; assay type: functional, organism-based; outline: as §3
[5] = target: T1, Solute carrier family 26 member 9 (Homo sapiens) (UniProt Q7LBE3); test: Inhibition of human slc26a9 expressed in FRT cells co-expressing EYFP-H148Q/I152L/F46L assessed as reduction in protein-mediated chloride/iodide exchange at 10 uM preincubated for 10 mins followed by NaI-substituted PBS addition and measured by YFP-based fluorescence assay; assay type: cell-based
T1 sequence (whole entry): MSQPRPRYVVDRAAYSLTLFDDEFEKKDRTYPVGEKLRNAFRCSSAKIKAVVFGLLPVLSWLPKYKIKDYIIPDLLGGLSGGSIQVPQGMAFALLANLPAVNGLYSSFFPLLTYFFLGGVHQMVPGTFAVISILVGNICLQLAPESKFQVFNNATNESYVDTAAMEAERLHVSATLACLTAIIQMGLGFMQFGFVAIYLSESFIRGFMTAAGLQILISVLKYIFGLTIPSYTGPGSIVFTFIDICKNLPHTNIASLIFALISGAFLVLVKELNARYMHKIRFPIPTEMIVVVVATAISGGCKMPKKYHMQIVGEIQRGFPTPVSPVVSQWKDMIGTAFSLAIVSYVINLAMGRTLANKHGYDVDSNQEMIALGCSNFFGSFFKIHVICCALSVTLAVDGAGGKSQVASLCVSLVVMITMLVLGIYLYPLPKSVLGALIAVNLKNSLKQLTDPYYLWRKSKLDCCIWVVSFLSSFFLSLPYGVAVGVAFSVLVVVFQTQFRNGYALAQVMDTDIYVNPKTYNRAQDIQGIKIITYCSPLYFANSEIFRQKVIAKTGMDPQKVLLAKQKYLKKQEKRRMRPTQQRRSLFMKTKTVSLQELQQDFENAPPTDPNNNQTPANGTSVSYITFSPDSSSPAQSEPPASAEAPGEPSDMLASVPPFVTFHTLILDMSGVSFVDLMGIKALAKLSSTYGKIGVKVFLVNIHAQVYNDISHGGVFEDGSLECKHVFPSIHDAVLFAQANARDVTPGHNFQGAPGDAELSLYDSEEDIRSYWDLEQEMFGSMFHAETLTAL
Outline: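 FRT cells expressing the given slc26 transporter plus EYFP-H148Q/I152L/F46L were preincubated 10 min with 0 or 10 µM compound in PBS. Iodide-substituted PBS was then added (140 mM NaCl replaced by NaI). The rate of YFP fluorescence quenching gave chloride/iodide exchange.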

Mus musculus [6] = test: Anti-absorptive activity in loperamide-induced CD-1 mouse model of constipation assessed as stool hydration at 1 mg/kg, po administered via gavage for 1 hr prior to loperamide challenge and measured after 3 hrs relative to control; assay type: functional; outline: as §3
[7] = Cmax in mouse at 10 mg/kg, po by LC-MS analysis; assay type: ADME, organism-based; parameters: dose 10 mg/kg, route oral; conditions: in vivo; outline: as §2
[8] = Tmax in mouse at 10 mg/kg, po by LC-MS analysis; assay type: ADME, organism-based; conditions: in vivo; outline: as §2
[9] = Tmax in mouse at 10 mg/kg, ip by LC-MS analysis; assay type: ADME, organism-based; conditions: in vivo; outline: as §2
[10] = Toxicity in CD-1 mouse assessed as effect on fecal pellet number at 10 mg/kg, po administered via gavage for 1 hr; assay type: organism-based; conditions: in vivo; outline: as §1
[11] = AUC in mouse at 10 mg/kg, ip by LC-MS analysis; assay type: ADME, organism-based; conditions: in vivo; outline: as §2
[12] = Cmax in mouse at 10 mg/kg, ip by LC-MS analysis; assay type: ADME, organism-based; parameters: dose 10 mg/kg, route intraperitoneal; conditions: in vivo; outline: as §2
[13] = Toxicity in CD-1 mouse assessed as effect on stool water content at 10 mg/kg, po administered via gavage for 1 hr; assay type: organism-based; conditions: in vivo; outline: as §1
Mus musculus [14] = test: Anti-absorptive activity in loperamide-induced CD-1 mouse model of constipation assessed as improvement in fecal pellet number at 3 mg/kg, po administered via gavage for 1 hr prior to loperamide challenge and measured after 3 hrs; assay type: functional, organism-based; outline: as §3
[15] = Drug level in mouse serum at 10 mg/kg, po or ip measured after 72 hrs by LC-MS analysis; assay type: ADME, organism-based; conditions: read-out: Drug uptake; outline: as §2
[16] = Tmax in mouse at 5 mg/kg, ip by LC-MS analysis; assay type: ADME, organism-based; conditions: in vivo; outline: as §2
[17] = Cmax in mouse at 5 mg/kg, po by LC-MS analysis; assay type: ADME, organism-based; parameters: dose 5 mg/kg, route oral; conditions: in vivo; outline: as §2
Mus musculus [18] = test: Anti-absorptive activity in loperamide-induced CD-1 mouse model of constipation assessed as improvement in fecal pellet number at 5 mg/kg, po administered via gavage for 1 hr prior to loperamide challenge and measured after 3 hrs; assay type: functional, organism-based
Outline: (§4)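 Female CD1 mice aged 8–10 weeks were gavaged with 5 mg/kg compound or vehicle 1 h before ip loperamide (0.3 mg/kg in 5% ethanol/PBS). Mice were kept singly in metabolic cages and stool collected for 3 h. Total weight and pellet number were recorded; water content = (wet−dry)/wet after drying at 80 °C for 24 h. Mean ± S.E.M., 4-6 mice per group.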

Mus musculus [19] = test: Anti-absorptive activity in loperamide-induced CD-1 mouse model of constipation assessed as improvement in stool weight at 5 mg/kg, po administered via gavage for 1 hr prior to loperamide challenge and measured after 3 hrs; assay type: functional, organism-based; outline: as §4
[20] = Tmax in mouse at 5 mg/kg, po by LC-MS analysis; assay type: ADME, organism-based; conditions: in vivo; outline: as §2
[21] = Drug uptake in mouse serum at 5 mg/kg, po or ip measured after 16 hrs by LC-MS analysis; assay type: ADME, organism-based; conditions: in vivo; outline: as §2
Mus musculus [22] = test: Anti-absorptive activity in loperamide-induced CD-1 mouse model of constipation assessed as improvement in stool water content at 5 mg/kg, po administered via gavage for 1 hr prior to loperamide challenge and measured after 3 hrs; assay type: functional, organism-based; outline: as §4
[23] = Cmax in mouse at 5 mg/kg, ip by LC-MS analysis; assay type: ADME, organism-based; parameters: dose 5 mg/kg, route intraperitoneal; conditions: in vivo; outline: as §2
[24] = AUC in mouse at 5 mg/kg, ip by LC-MS analysis; assay type: ADME, organism-based; conditions: in vivo; outline: as §2

- AUC [2]: 130 µM·h
- inhibition [5]: inactive
- Cmax [7]: 4.7 µM
- Tmax [8]: 390 min
- Tmax [9]: 30 min
- AUC [11]: 331 µM·h
- Cmax [12]: 29.1 µM
- concentration at 72 h [15]: 1 µM
SMILES: Cc1c(CC(=O)O)c(=O)oc2c(C)c(OCc3cccc(I)c3)ccc12
- Activity [1]: Non-Toxic
- Activity (Mus musculus [3]): Active
- Activity (Mus musculus [4]): Active
- Activity (Mus musculus [6]): >50%
- Activity [10]: Non-Toxic
- Activity [13]: Non-Toxic
- Activity (Mus musculus [14]): Active

- Tmax [16]: 48 min
- Cmax [17]: 12.9 µM
- inhibition [5]: inactive
- Tmax [20]: 48 min
- Drug uptake [21]: Active
- Cmax [23]: 70.2 µM
- AUC [24]: 418 µM·h
SMILES: Cc1c(CC(=O)O)c(=O)oc2c(C)c(OCc3cccc(C(F)(F)F)c3)ccc12
- Activity (Mus musculus [18]): Active
- Activity (Mus musculus [19]): Active
- Activity (Mus musculus [22]): Active

— ChEMBL document CHEMBL4373708 (J Med Chem, 2019)
